# Test results from ChEMBL document CHEMBL1123574, “Plant antitumor agents. 28. Resolution of a key tricyclic synthon, 5'(RS)-1,5-dioxo-5'-ethyl-5'-hydroxy-2'H,5'H,6'H-6'-oxopyrano[3' ,4'- f]delta 6,8-tetrahydro-indolizine: total synthesis and antitumor activity of 20(S)- and 20(R)-camptothecin” (1987).
# Columns and labels:
# Format in all cases: functional
# Mus musculus [1] = assay: L-1210 mouse leukemia life prolongation activity was measured as T/C (mean survival time of treated animals divided by the mean survival time of the controls times 100) at dose 80 mg/kg
# Method in brief: (§1)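 In vivo L-1210 leukemia in mice, run by NCI contractors by standard procedures. Two intraperitoneal doses given, on day 1 and day 5 of the study. Readout is mean survival time of treated animals over that of controls, ×100 (T/C).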
# Mus musculus [2] = assay: L-1210 mouse leukemia life prolongation activity was measured as T/C (mean survival time of treated animals divided by the mean survival time of the controls times 100) at dose 20 mg/kg; method in brief: as §1
# Mus musculus [3] = assay: L-1210 mouse leukemia life prolongation activity was measured as T/C (mean survival time of treated animals divided by the mean survival time of the controls times 100) at dose 40 mg/kg; method in brief: as §1
# Mus musculus [4] = assay: L-1210 mouse leukemia life prolongation activity was measured as T/C (mean survival time of treated animals divided by the mean survival time of the controls times 100) at dose 10 mg/kg; method in brief: as §1
# Mus musculus [5] = assay: L-1210 mouse leukemia life prolongation activity was measured as T/C(mean survival time of treated animals divided by the mean survival time of the controls times 100) at dose 2.5 mg/kg; method in brief: as §1
# Mus musculus [6] = assay: L-1210 mouse leukemia life prolongation activity was measured as T/C (mean survival time of treated animals divided by the mean survival time of the controls times 100) at dose 5 mg/kg; method in brief: as §1
# Mus musculus [7] = assay: L-1210 mouse leukemia life prolongation activity was measured as T/C (mean survival time of treated animals divided by the mean survival time of the controls times 100) at dose 1.25 mg/kg; method in brief: as §1
# Mus musculus [8] = assay: L-1210 mouse leukemia life prolongation activity was measured as T/C (mean survival time of treated animals divided by the mean survival time of the controls times 100) at dose 2.5 mg/kg; method in brief: as §1
SMILES,T/C (Mus musculus [1]),T/C (Mus musculus [2]),T/C (Mus musculus [3]),T/C (Mus musculus [4]),T/C (Mus musculus [5]),T/C (Mus musculus [6]),T/C (Mus musculus [7]),T/C (Mus musculus [8])
CC[C@@](O)(C(=O)[O-])c1cc2n(c(=O)c1CO)Cc1cc3ccccc3nc1-2.[Na+],215,167,181,126,,,,
CC[C@@]1(O)C(=O)OCc2c1cc1n(c2=O)Cc2cc3ccccc3nc2-1 [CAMPTOTHECIN],,,,250,147,185,129,
CC[C@]1(O)C(=O)OCc2c1cc1n(c2=O)Cc2cc3ccccc3nc2-1,,132,,118,,114,,114
